Test results: PubChem BioAssay AID652279 (Broad Institute, 2013)

The compounds below were run on T. cruzi CAI/72 in J774 macrophages, trypomastigote emergence, microscopy (assay: intracellular T. cruzi relapse after drug removal – imaging, CAI/72 strain, J774 macrophages, dry powder, mechanism study, late-stage follow-up (AID 652279)). Conditions: stronger effect = higher value.
How it was run: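 Material: Irradiated (9000 rad) J774 macrophages infected with T. cruzi CAI/72 / Buffer or medium: RPMI-1640, 5% FCS / Doses: compound replenished every 3 days, starting 24 h post-infection / Timing: 1 or 3 weeks dosing, then 31 or 17 days washout / Signal: daily light-microscopy check for trypomastigote emergence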

Row | Compound | slope of emergence day vs concentration
1 | CN(C)CC#Cc1cccc(-c2nc(C(=O)NCc3ccc4c(c3)OCO4)cc3c2[C@@H](CCO)N(S(=O)C(C)(C)C)C3)c1 (stereo partly specified) | 4.35
2 | CC(C)N1C[C@H](CN(C)Cc2ccc(Cl)cc2)Oc2c(NC(=O)c3ccncc3)cccc2C1=O | 2.02
3 | CC(C)N1C[C@@H](CN(C)CCc2ccc(Cl)c(Cl)c2)Oc2c(NC(=O)c3ccncc3)cccc2C1=O | 6.4
4 | CC(C)N1C[C@@H](CN(C)Cc2ccc(Cl)cc2)Oc2c(NC(=O)c3ccncc3)cccc2C1=O | 2.21
5 | CN(C)C(=O)c1cccc(-c2ccc([C@H]3[C@H](CO)N4CCCCN(C(=O)C5CCC5)C[C@@H]34)cc2)c1 | 1.4
6 | CC(C)N1C[C@@H](CN(C)Cc2ccc(Oc3ccccc3)cc2)Oc2c(NC(=O)c3ccncc3)cccc2C1=O | 5.84
7 | CN(C)CC#Cc1cccc(-c2nc(C(=O)N[C@@H]3CCN(Cc4ccccc4)C3)cc3c2[C@@H](CCO)N(S(=O)C(C)(C)C)C3)c1 (stereo partly specified) | 2.02
8 | CC(C)N1C[C@@H](CN(C)Cc2ccc(Cl)cc2)Oc2c(NC(=O)c3ccncc3)cc(F)cc2C1=O | 2.15
9 | CC(C)N1C[C@@H](CN(C)CCc2ccc(Cl)cc2)Oc2c(NC(=O)c3ccncc3)cccc2C1=O | 6.07
10 | CC(C)N1C[C@@H](CN(C)Cc2ccc(Cl)cc2)Oc2c(C(=O)Nc3ccncc3)cccc2C1=O | 4.59
11 | CC(C)N1C[C@@H](CN(C)Cc2ccc(Cl)c(Cl)c2)Oc2c(NC(=O)c3ccncc3)cccc2C1=O | 6.07
